Source: PubChem (several laboratories)
MC4R ag barr: MC4R agonists recruiting beta-arrestin, primary screen, cell-based, luminescence, agonist arm of biased-ligand search; U2OS MC4R beta-arrestin complementation; percent of melanotan II response, DMSO zero; activation, % at 8.9 µM; AID 540308, 2011; hit rate 0.98% among 360,000;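 active = activation above a per-plate cutoff, the mean activation of sample wells on that plate plus 3 SD, cut at about 8% in these data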
Target sequence (P32245 whole entry, looked up): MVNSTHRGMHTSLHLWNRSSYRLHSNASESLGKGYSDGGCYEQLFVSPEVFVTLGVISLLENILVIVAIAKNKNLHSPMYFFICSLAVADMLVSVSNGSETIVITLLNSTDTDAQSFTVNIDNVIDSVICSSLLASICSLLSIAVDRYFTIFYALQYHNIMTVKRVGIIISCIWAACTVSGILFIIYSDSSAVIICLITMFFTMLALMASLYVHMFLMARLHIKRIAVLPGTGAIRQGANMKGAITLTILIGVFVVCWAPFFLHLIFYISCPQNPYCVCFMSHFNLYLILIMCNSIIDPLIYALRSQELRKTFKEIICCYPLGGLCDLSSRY
NALP1 inh: NALP1 inflammasome inhibitors in reconstituted yeast, colorimetric, S. cerevisiae, triplicate retest | AID 2071, 2009 | inhibition, % at 10 µM | hit rate 0.61% among 280,000 | S. cerevisiae NALP1/ASC/caspase-1 growth, X-gal OD620, 72 h; in the data active = inhibition mostly above about 24%, no sharp cut-off; inactive = mostly below about 32%
NALP3 yeast inh: NALP3 inflammasome inhibitors in reconstituted yeast, primary screen, luminescence, uHTS; hit rate 0.39% among 330,000; Yeast reconstituted NLRP3/ASC/caspase-1, beta-gal luminescence, 24 h; inhibition, % at 10 µM;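 active = inhibition of 50% or more; inactive = inhibition below 50%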;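 also: plate controls were induced DMSO wells for no effect and uninduced yeast grown without galactose for full effect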
MC4R antagonist: MC4R antagonists of cAMP signaling, primary screen, cell-based, TR-FRET, antagonist arm of biased-ligand search | MC4R-expressing cells, MTII-stimulated cAMP, LANCE TR-FRET | hit rate 0.48% among 360,000 | AID 540295, 2011 | inhibition, % at 6.5 µM;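 active = inhibition above its plate's cutoff, the mean of tested wells on that plate plus 3 SD, cut at about 29% in these data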;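 also: 0% = Melanotan II alone and 100% = Melanotan II plus saturating MCL0020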
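Material: U2OS-MC4R stable cell line | Reagent: Melanotan II challenge after compound preincubation | Doses: One concentration, 6.5 µM nominal | Incubation: 30-min compound preincubation, 1-h Melanotan II challenge, 1-h detection, room temperature | Signal: TR-FRET cAMP assay | Replicates: One well per compound, no replicates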
A1 inh: caspase 3/7 activation in MEF A1-2A-BIM cells, primary screen, A1 inhibitor project, cell-based, luminescence, HTS; Caspase-Glo 3/7 luminescence, 3 h; percent of clofoctol response, vehicle zero; AID 2462, 2010; caspase activation, % (no concentration beside the values); hit rate 0.066% among 330,000;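 active = over half of replicate activation scores above 10%, or exactly half above 10 with the replicate mean above 10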
Tb MetRS inh: T. brucei MetRS inhibitors, primary screen, biochemical, luminescence; purified T. brucei MetRS, ATP depletion, Kinase-Glo luminescence; inhibition, % at 11.9 µM; hit rate 0.4% among 360,000; AID 624268, 2012;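 active = inhibition above a per-plate cutoff of the control wells' mean inhibition plus 3 SD, cut at about 5.5% in these data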;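 also: 0% = DMSO wells median and 100% = median of wells with control inhibitor compound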
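Material – parasite MetRS enzyme · Medium – HEPES-MgCl2-KCl buffer plus DTT, spermine, BSA, pyrophosphatase · Reagent – ATP, methionine and E. coli bulk tRNA substrates · Times – 15 min enzyme-compound preincubation, 2 h reaction, 10 min detection, 25 °C · Measured by – luminescence of leftover ATP · Evaluation – percent inhibition relative to median high and low control wells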
Tb MetRS conf: T. brucei MetRS inhibitors, confirmation, biochemical, luminescence. hit rate 93% among 1,400. T. brucei MetRS enzyme, luminescence (ATP depletion). AID 624412, 2012. shares compounds with Tb MetRS inh. inhibition, % at 11.9 µM; in the data active = inhibition above about 7%
Jurkat tox: Jurkat T cell cytotoxicity, cytotoxicity control for T. brucei MetRS inhibitor project, luminescence, high throughput | shares compounds with Tb MetRS inh | Jurkat cells viability, ATP luminescence | inhibition, % at 8.3 µM | hit rate 12% among 1,400 | AID 624413, 2012; in the data active = inhibition above about 15%;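 also: 0% = vehicle and 100% = reference inhibitor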
TbMetRS FP orth: T. brucei MetRS inhibitors, orthogonal assay for T. brucei MetRS inhibitor project, biochemical, fluorescence polarization | AID 651607, 2012 | hit rate 44% among 1,400 | shares compounds with Tb MetRS inh | purified T. brucei MetRS | inhibition, % at 11.9 µM; in the data active = inhibition above about 17%;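 also: 0% = vehicle wells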
Numbers without * were called inactive; nt = no result shown. Compounds with a hit are over-represented: about 2.5% of the library has one in this group of screens.

SMILES | MC4R ag barr | NALP1 inh | NALP3 yeast inh | MC4R antagonist | A1 inh | Tb MetRS inh | Tb MetRS conf | Jurkat tox | TbMetRS FP orth
FC(F)Oc1ccc(NC(=S)NCc2nc3ccccc3[nH]2)cc1 | -1 | 5 | 0 | 7 | 0 | 55* | 65* | 9 | 40*
CN(C(=O)CSc1nnc(-c2ccc(OC(F)F)cc2)n1N)C1CCS(=O)(=O)C1 (stereo not drawn) | 0 | nt | -1 | 6 | 1 | -1 | nt | nt | nt
Cc1cc(NC(=O)c2ccc(COc3ccccc3Cl)o2)no1 | 2 | 7 | -6 | -4 | 0 | -1 | nt | nt | nt
COc1ccc(CC(=O)NCc2ccccc2F)cc1S(=O)(=O)N1CCOCC1 | -3 | nt | nt | -8 | nt | 0 | nt | nt | nt
CS(=O)(=O)c1ccc(Nc2nc(C(N)Cc3ccc(C(F)(F)F)cc3)cs2)cc1 (stereo not drawn) | -1 | nt | nt | 11 | nt | 0 | nt | nt | nt
N#Cc1ccc(C(=O)OCC(=O)Nc2cccnc2Cl)cc1 | 0 | nt | nt | 3 | nt | 0 | nt | nt | nt
C[C@@H]1C=C(C(=O)NCc2nc3ccccc3[nH]2)O[C@H](OCc2ccc(CO)cc2)C1 | -2 | -4 | 2 | 1 | -1 | 69* | 96* | 6 | 72*
Cn1c(CSc2nc3ccc(Br)cc3[nH]2)nc2ccccc21 | -1 | 19 | 23 | 0 | 0 | 12* | 18* | 8 | 12
CN(C)CCN(C(=O)c1ccc(S(=O)(=O)N2CCCC2)cc1)c1nc2ccc(Br)cc2s1 | -3 | 18 | 12 | 0 | 0 | 0 | nt | nt | nt
CCn1c(N2CCN(CC(=O)c3c[nH]c4ccccc34)CC2)nc2c1c(=O)[nH]c(=O)n2C | -2 | 21 | -8 | 12 | 0 | 7.8* | 19* | 0 | 5
O=C(NCc1nc2ccccc2[nH]1)C1=C[C@H](c2ccc(Br)cc2)C[C@H](OCc2ccc(CO)cc2)O1 | 1 | 4 | 15 | 12 | 0 | 66* | 98* | -3 | 75*
COC(=O)c1ccc(COC(=O)c2ccc(S(=O)(=O)N3CCC(C)CC3)cc2)o1 | 0 | 21 | 12 | 1 | 0 | -1 | nt | nt | nt
COc1cc(/C=C(\C#N)c2nc3ccccc3[nH]2)ccc1Oc1ccc([N+](=O)[O-])cn1 | 3 | 14 | 29 | 1 | -1 | 21* | 63* | 24* | 37*
Cc1cc(C(=O)Nc2cc(C)n(Cc3ccc(Cl)cc3)n2)no1 | 0 | -69 | 23 | 9 | 0 | 0 | nt | nt | nt
COc1cc(CNc2ncnc3c2[nH]c2ccc(C)cc23)cc(OC)c1 | -2 | 11 | 12 | 7 | 0 | 75* | 84* | 7 | 80*
CC(C)N(C)c1ncnc2c1ncn2[C@H]1CN(Cc2ccc(-c3ccccc3)cc2)C[C@@H](CO)O1 | 4 | nt | nt | 8 | nt | 0 | nt | nt | nt
O=C(NCCCc1ccccc1)c1ccc(-n2cncn2)c([N+](=O)[O-])c1 | -3 | nt | 19 | -1 | 1 | 21* | 58* | -1 | 35*
CCc1ccc(C(=O)NC(=S)Nc2ccc3c(c2)OCCO3)cc1 | -1 | 20 | 33 | 1 | -1 | 0 | nt | nt | nt
S=C(NCc1cccs1)Nc1cc(Cl)cc(Cl)c1 | 3 | 12 | 37 | 12 | -1 | 23* | 31* | 4 | 20*
C=CCNC(=S)NNC(=O)c1ccc(=O)n(Cc2ccc(Cl)cc2Cl)c1 | -2 | -13 | 30 | 1 | 0 | 34* | 44* | 6 | 32*
